Assay results as given in article PMC3397176 (Journal of Medicinal Chemistry, 2012).
Where “and” joins values, the source holds several entries; their conditions need not be identical. Equal values may be shown once. Each block holds one molecule with its values, some of them ahead of it.

Tests used:
Bcl-2 = Bcl-2 (Homo sapiens, UniProt P10415); assay: FP-based competitive binding assay, Bcl-2
Aqueous solubility = format: physicochemical
[1] = system: H146 small-cell lung cancer cell line; assay: Cell growth assay; format: cell-based, Human; conditions: H146 and H1417
H146 cancer cell line = assay: Cell death assay; format: cell-based, Human; conditions: H146, 24 h, trypan blue
Summary of the method: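 Human small cell lung cancer H146 cells from ATCC, grown in RPMI-1640 with 10% FBS, exposed to test compound for 24 h. Cells then collected and stained with trypan blue. Blue-stained or morphologically unhealthy cells were scored as dead, with at least 100 cells counted per sample.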

[2] = system: cleavage of PARP and caspase-3 in the H146 cell line; assay: Western blotting of PARP and caspase-3 cleavage, H146; format: cell-based, Human; conditions: H146, 24 h, as low as
Summary of the method: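 H146 cells (RPMI-1640, 10% FBS) treated with test compound for 24 h, then lysed on ice for 20 min in RIPA buffer (PBS, 1% NP40, 0.5% Na-deoxycholate, 0.1% SDS) with […] and protease inhibitors. Cleared lysates were protein-quantified, run on 4–20% SDS-PAGE and transferred to PVDF. Blots were blocked in 5% milk and probed with rabbit anti-PARP, anti-caspase-3 and anti-GAPDH, then HRP secondary and chemiluminescence.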

Bcl-xL = Bcl-xL (Homo sapiens, UniProt Q07817); assay: FP-based competitive binding assay, Bcl-xL; conditions: Bcl-2 and Bcl-xL
Chain of Bcl-xL (Q07817 whole entry): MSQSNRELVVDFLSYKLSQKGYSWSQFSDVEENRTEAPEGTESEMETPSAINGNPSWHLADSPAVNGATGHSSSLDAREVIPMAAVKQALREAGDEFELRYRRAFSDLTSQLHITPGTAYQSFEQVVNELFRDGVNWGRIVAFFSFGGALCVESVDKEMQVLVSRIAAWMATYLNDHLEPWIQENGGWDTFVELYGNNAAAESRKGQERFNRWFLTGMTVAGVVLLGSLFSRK

Chain of Bcl-2 (P10415 whole entry): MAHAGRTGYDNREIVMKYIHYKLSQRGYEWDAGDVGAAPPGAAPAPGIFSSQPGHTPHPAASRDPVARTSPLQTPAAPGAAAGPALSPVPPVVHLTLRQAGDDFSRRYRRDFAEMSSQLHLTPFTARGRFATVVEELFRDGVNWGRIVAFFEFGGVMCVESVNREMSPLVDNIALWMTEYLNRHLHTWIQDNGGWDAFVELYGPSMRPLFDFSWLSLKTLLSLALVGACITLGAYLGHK

Compound: CN(C)CC[C@H](CSc1ccccc1)Nc1ccc(S(=O)(=O)Nc2ccc(N3CCN(Cc4ccccc4-c4ccc(Cl)cc4)CC3)cc2)cc1[N+](=O)[O-] [Compound 13, (R)-N-(4-(4-((4'-Chloro-[1,1'-biphenyl]-2-yl)methyl)piperazin-1-yl)phenyl)-4-((4-(dimethylamino)-1-(phenylthio)butan-2-yl)amino)-3-nitrobenzenesulfonamide]
affinity times weaker than that of 1 (Bcl-2; Bcl-2 and Bcl-xL): > 10

Compound: CCOC(=O)c1c(-c2cccc(N3CCN(c4ccc(NS(=O)(=O)c5ccc(N[C@H](CCN(C)C)CSc6ccccc6)c([N+](=O)[O-])c5)cc4)CC3)c2)c(-c2ccc(Cl)cc2)cn1C [Compound 19, (R)-Ethyl 4-(4-chlorophenyl)-3-(3-(4-(4-(4-((4-(dimethylamino)-1-(phenylthio)butan-2-yl)-amino)-3-nitrophenylsulfonamido)phenyl)piperazin-1-yl)phenyl)-1-methyl-1H-pyrrole-2-carboxylate]
times less potent than 17 in binding to Bcl-2 (Bcl-2): 10
times less potent than 17 in cell growth inhibition [1]: 10

Compound: CCc1c(-c2ccc(Cl)cc2)c(-c2cccc(N3CCN(c4ccc(NS(=O)(=O)c5ccc(N[C@H](CCN(C)C)CSc6ccccc6)c([N+](=O)[O-])c5)cc4)CC3)c2)c(C(=O)O)n1C [Compound 21, (R)-4-(4-Chlorophenyl)-3-(3-(4-(4-(4-((4-(dimethylamino)-1-(phenylthio)butan-2-yl)amino)-3-nitrophenylsulfonamido)phenyl)piperazin-1-yl)phenyl)-5-ethyl-1-methyl-1H-pyrrole-2-carboxylic acid]
cell death induction (H146 cancer cell line): effectively induce cell death in a dose-dependent manner
concentration inducing substantial/robust cell death (H146 cancer cell line): 30 to 100 nM and 30 nM
concentration inducing cleavage of PARP and caspase-3 [2]: 100 nM

Compound: CN(C)CC[C@H](CSc1ccccc1)Nc1ccc(S(=O)(=O)Nc2ccc(N3CCN(c4cccc(-c5c(-c6ccc(Cl)cc6)cn(C)c5C(=O)NCCCN5CCN(C)CC5)c4)CC3)cc2)cc1[N+](=O)[O-] [Compound 16, (R)-4-(4-Chlorophenyl)-3-(3-(4-(4-(4-((4-(dimethylamino)-1-(phenylthio)butan-2-yl)amino)-3-nitrophenylsulfonamido)phenyl)piperazin-1-yl)phenyl)-1-methyl-N-(3-(4-methylpiperazin-1-yl)propyl)-1H-pyrrole-2-carboxamide]
times more potent than 7 in cell growth inhibition [1]: 3–5

Compound: CN(C)CC[C@H](CSc1ccccc1)Nc1ccc(S(=O)(=O)Nc2ccc(N3CCN(c4cccc(-c5c(-c6ccc(Cl)cc6)cn(C)c5C(=O)O)c4)CC3)cc2)cc1[N+](=O)[O-] [Compound 20, (R)-4-(4-Chlorophenyl)-3-(3-(4-(4-(4-((4-(dimethylamino)-1-(phenylthio)butan-2-yl)amino)-3-nitrophenylsulfonamido)phenyl)piperazin-1-yl)phenyl)-1-methyl-1H-pyrrole-2-carboxylic acid]
cell death induction (H146 cancer cell line): effectively induce cell death in a dose-dependent manner

Results, then the molecule that gave them:

times less potent than 7 in binding to Bcl-2 (Bcl-2): > 10
Compound: CN(C)CC[C@H](CSc1ccccc1)Nc1ccc(S(=O)(=O)Nc2ccc(N3CCN(c4ccc(-c5c(-c6ccc(Cl)cc6)cn(CC[C@H](O)CO)c5C(=O)NCCCN5CCN(C)CC5)cc4)CC3)cc2)cc1[N+](=O)[O-] [Compound 12, 4-(4-Chlorophenyl)-1-((S)-3,4-dihydroxybutyl)-3-(4-(4-(4-(4-(((R)-4-(dimethylamino)-1-(phenylthio)butan-2-yl)amino)-3-nitrophenylsulfonamido)phenyl)piperazin-1-yl)phenyl)-N-(3-(4-methylpiperazin-1-yl)propyl)-1H-pyrrole-2-carboxamide]

aqueous solubility (Aqueous solubility): excellent aqueous solubility
Compound: CN1CCN(CCCNC(=O)c2c(-c3ccccc3)c(-c3ccc(Cl)cc3)cn2CC[C@H](O)CO)CC1 [Compound 4, (S)-4-(4-chlorophenyl)-1-(3,4-dihydroxybutyl)-N-(3-(4-methylpiperazin-1-yl)propyl)-3-phenyl-1H-pyrrole-2-carboxamide]

times more potent than either 4 or 5 in binding (Bcl-xL): > 10,000
Compound: CN(C)CCC(CSc1ccccc1)Nc1ccc(S(=O)(=O)NC(=O)c2ccc(N3CCN(c4cccc(-c5c(-c6ccc(Cl)cc6)cn(CC[C@H](O)CO)c5C(=O)NCCCN5CCN(C)CC5)c4)CC3)cc2)cc1[N+](=O)[O-] (stereo in doubt) [Compound 6, 4-(4-Chlorophenyl)-1-((S)-3,4-dihydroxybutyl)-3-(3-(4-(4-(((4-(((S)-4-(dimethylamino)-1-(phenylthio)butan-2-yl)amino)-3-nitrophenyl)sulfonyl)carbamoyl)phenyl)piperazin-1-yl)phenyl)-N-(3-(4-methylpiperazin-1-yl)propyl)-1H-pyrrole-2-carboxamide]

times less potent than 7 in binding (Bcl-2; Bcl-2/Bcl-xL, protein not specified): at least 10
Compound: CN(C)CC[C@H](CSc1ccccc1)Nc1ccc(S(=O)(=O)Nc2ccc(NCCNc3cccc(-c4c(-c5ccc(Cl)cc5)cn(CC[C@H](O)CO)c4C(=O)NCCCN4CCN(C)CC4)c3)cc2)cc1[N+](=O)[O-] [Compound 11, 4-(4-Chlorophenyl)-1-((S)-3,4-dihydroxybutyl)-3-(3-((2-((4-(4-(((R)-4-(dimethylamino)-1-(phenylthio)butan-2-yl)amino)-3-nitrophenylsulfonamido)phenyl)amino)ethyl)amino)phenyl)-N-(3-(4-methylpiperazin-1-yl)propyl)-1H-pyrrole-2-carboxamide]
